Values after ≈ are worked out from the molar mass of the structure shown.

Results on eight compounds are retold here after ChEMBL document CHEMBL3860028, “Bioactive Phenanthrene and Bibenzyl Derivatives from the Stems of Dendrobium nobile” (J Nat Prod, 2016).

Test [1] is described as follows: Antifungal activity against Phytophthora parasitica var. nicotianae after 4 to 14 days by serial dilution method. The class given is functional. The procedure, abridged:
(§1)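 Fungal strains kept on potato dextrose agar. Antifungal activity tested following NCCLS recommendations, with MIC values as the read-out. Prochloraz served as positive control.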

Test [2] in a line: Antifungal activity against Pestallozzia theae after 4 to 14 days by serial dilution method. The class given is functional. The procedure, abridged: as §1
The nature of test [3]: Antifungal activity against Ceratocystis paradoxa moreau after 4 to 14 days by serial dilution method. The class given is functional. Conditions: Thielaviopsis. Summed up:
as §1

A short description of test [4]: Antifungal activity against Exserohilum turcicum after 4 to 14 days by serial dilution method. The format is functional. As to conditions: Setosphaeria turcica. The procedure, abridged: as §1
The next test has as its system Alternaria brassicicola. Description: Antifungal activity against Alternaria brassicicola after 4 to 14 days by serial dilution method. The class given is functional. Summed up:
as §1

Test [5] in a line: Cytotoxicity against human MCF7 cells assessed as decrease in cell viability after 6 days by MTT assay. The format is functional, cell-based. Conditions: MCF7, 144 h. Summed up:
(§2)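 Cell lines from College of Pharmacy, Hebei University, grown in DMEM with 5% fetal bovine serum at 37 °C under 5% CO2. Viability read by MTT method, IC50 values derived. Epirubicin served as positive control.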
(In general: Tetrazolium assays rely on reduction of a dye to a coloured formazan, in cell work by metabolically active cells.)

A short description of test [6]: Antifungal activity against Diaporthe medusaea nitschke after 4 to 14 days by serial dilution method. The class given is functional. As to conditions: Diaporthe rudis. The procedure, abridged: as §1
The nature of test [7]: Cytotoxicity against human HeLa cells assessed as decrease in cell viability after 6 days by MTT assay. The format is functional, cell-based. Conditions: 144 h. Summed up: as §2
Test [8] can be described thus: Cytotoxicity against human A549 cells assessed as decrease in cell viability after 6 days by MTT assay. The format is functional, cell-based. As to conditions: A549, 144 h. The procedure, abridged:
as §2

The test system of another test is Colletotrichum truncatum. Put plainly: Antifungal activity against Colletotrichum capsici after 4 to 14 days by serial dilution method. The class given is functional. Summed up:
as §1

A short description of test [9]: Antifungal activity against Bipolaris oryzae after 4 to 14 days by serial dilution method. The class given is functional. Summed up:
(§3)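 Fungus maintained on potato dextrose agar. Antifungal activity determined as MIC following NCCLS (National […] for Clinical Laboratory Standards) recommendations, with prochloraz as the reference antifungal.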

A further test deals with Alternaria citri. Put plainly: Antifungal activity against Alternaria citri after 4 to 14 days by serial dilution method. The class given is functional. The procedure, abridged: as §3

Consider `COc1cc(O)cc2c1-c1c(O)cccc1CC2` [HIRCINOL], for which the MIC (in test [1]; in test [2]; in test [3]; in [4]; in the test with Alternaria brassicicola; in [6]) was over 400 µM in each case. In addition, the MIC (with Colletotrichum truncatum; in test [9]; against Alternaria citri) was over 400 µM in each case. The IC50 in test [5], in [7] and in [8] was over 10 µM each time.

For the compound `COC1=CC(=O)C[C@@]2(CCc3cccc(O)c32)C1=O`, the MIC (in test [1]; in [2]; in test [3]; in [4]; against Alternaria brassicicola; in [6]) was over 400 µM each time. Further, the MIC (in the test with Colletotrichum truncatum; in test [9]; against Alternaria citri) was over 400 µM each time. The values for the IC50 in [5], in test [7] and in [8] were 9.4 µM, 9.8 µM and 9.9 µM, respectively.

Consider `CCCN(CCOc1c(Cl)cc(Cl)cc1Cl)C(=O)n1ccnc1` [PROCHLORAZ], for which the MIC (in general, the lowest concentration found to suppress growth) came out at 133 µM (≈ 50.2 µg/mL) in [1]; 66.7 µM (≈ 25.1 µg/mL) in [2]; 66.7 µM (≈ 25.1 µg/mL) in test [3]; 33.3 µM (≈ 12.5 µg/mL) in [4]; 33.3 µM (≈ 12.5 µg/mL) against Alternaria brassicicola; 133 µM (≈ 50.2 µg/mL) in test [6]. For the same compound, the figures for the MIC (against Colletotrichum truncatum; in [9]; with Alternaria citri) were 33.3 µM (≈ 12.5 µg/mL), 133 µM (≈ 50.2 µg/mL) and 66.7 µM (≈ 25.1 µg/mL), respectively.

On to `COc1cc(OC)c2c(cc(O)c3cccc(O)c32)c1-c1ccc(O)c2c1ccc1cc(O)cc(OC)c12`, for which the MIC (in test [1]; in [2]; in test [3]; in test [4]; in the test on Alternaria brassicicola; in test [6]) was over 400 µM each time. Besides, the MIC (in the test with Colletotrichum truncatum; in test [9]; with Alternaria citri) was over 400 µM throughout. Besides, the IC50 in [5], in [7] and in test [8] was over 10 µM throughout.

Regarding `COc1cc(O)c2c(c1)CCc1cc(O)c(-c3c(OC)cc4c(c3O)-c3ccc(O)cc3CC4)cc1-2`, the minimal inhibitory concentration (MIC) (in test [1]; in [2]; in test [3]; in [4]; with Alternaria brassicicola; in test [6]) was over 400 µM throughout. Moreover, the MIC (with Colletotrichum truncatum; in [9]; against Alternaria citri) was over 400 µM in each case. In addition, the IC50 in test [5], in [7] and in test [8] was over 10 µM in each case.

As for `COC1=CC(=O)C[C@H]2CCc3cccc(O)c3[C@@]12O`, the MIC (in test [1]; in test [2]; in [3]; in test [4]; with Alternaria brassicicola; in test [6]) was over 400 µM throughout. The MIC (against Colletotrichum truncatum; in [9]; in the test with Alternaria citri) was over 400 µM each time. The IC50 in [5], in [7] and in [8] was over 10 µM each time.

For the compound `COc1cc2c(c(O)c1OC)-c1ccc(O)cc1CC2` [EPHEMERANTHOL A], the MIC (in test [1]; in test [2]; in [3]; in test [4]; against Alternaria brassicicola; in [6]) was over 400 µM throughout. The MIC (in the test on Colletotrichum truncatum; in [9]; against Alternaria citri) was over 400 µM throughout. Besides, the IC50 in [5], in [7] and in test [8] was over 10 µM each time.

`COc1cc2c(c(OC)c1O)-c1ccc(O)cc1CC2` [FLAVANTHRIDIN]: the MIC (in [1]; in test [2]; in test [3]; in test [4]; with Alternaria brassicicola; in [6]) was over 400 µM each time. Moreover, the MIC (in the test on Colletotrichum truncatum; in test [9]; in the test on Alternaria citri) was over 400 µM each time. The IC50 in test [5], in test [7] and in test [8] was over 10 µM throughout.
